Here are results for 45 molecules from ChEMBL document CHEMBL1123700, “2-[(3-Pyridinylmethyl)thio]pyrimidine derivatives: new bronchosecretolytic agents” (1987).

The test system of the first assay is Canis familiaris. The assay is described as follows: Percent viscosity was determined in canine bronchial mucus, 1 hr after intravenous administration of 0.1 mg/kg. It is filed as functional, Canis lupus familiaris.
Settings: not given
In outline: (§1)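 Mongrel dogs (18-24 kg), food withheld 16 h, anesthetized with pentobarbital 40 mg/kg iv plus infusion of 0.1 mg kg-1 min-1. Compounds in isotonic NaCl, given iv; 0.9% NaCl as control. Bronchial mucus sampled by bronchoscope, dialyzed against water at 0 °C for 24 h, freeze-dried, taken up at 1% w/v in 0.1 M Tris pH 7. Viscosity 1 h after dosing expressed as % of initial, mean ± SD.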
On to `Cl.c1cnc(SCc2cccnc2)nc1`, for which the Activity came to 109%.

The next assay has as its system Canis familiaris. The assay is described as follows: Percent viscosity was determined in canine bronchial mucus, 1 hr after intravenous administration of 0.2 mg/kg. It counts as functional, Canis lupus familiaris.
Settings: not given
Put shortly: as §1
`Nc1cc(O)nc(SCc2cccnc2)n1` gave an Activity of 76.3%.

As for `Nc1cc(O)nc(SCc2ccc(Cl)nc2)n1`, the Activity worked out at 84.2%.

`Cl.c1cnc(SCc2cccnc2)nc1` returned an Activity of 28%.

Another assay concerns Canis familiaris. The assay is described as follows: Percent viscosity was determined in canine bronchial mucus, 1 hr after intravenous administration of 0.5 mg/kg. It is filed as functional, Canis lupus familiaris.
Settings: not given
Put shortly:
as §1
Consider `Nc1cc(O)nc(SCc2cccnc2)n1`, for which the Activity came to 15.8%.

As to `Nc1cc(O)nc(SCc2ccc(Cl)nc2)n1`, the Activity is 19.7%.

`Cl.c1cnc(SCc2cccnc2)nc1` displayed an Activity of 5.5%.

A further assay deals with Mus musculus. The assay is described as follows: Bronchosecretory activity measured as tracheal secretion of phenol red in mouse after oral administration. It counts as functional.
Settings: not given
Put shortly:
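Male NMRI mice, food withheld 24 h, water free. Compounds suspended in 0.5% carboxymethylcellulose just before use and given by gavage at 5 mL/kg. Phenol red given intraperitoneally; 50 min after dosing it is measured photometrically in tracheal lavage fluid. Output compared with mean of vehicle controls. ED50 (dose giving 50% increase over control) by linear regression with 95% confidence limits.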
What is called ED50 is the midpoint of the dose-response relation. For the molecule `Cl.c1cnc(SCc2cccnc2)nc1`, it took a dose of 5.34 µmol/kg to reach the 50% effect level (ED50).

The molecule `c1cnc(SCc2cccnc2)nc1` [TASULDINE] yielded an ED50 of 4.82 µmol/kg.

Still in this assay, the particulars now being: Mus musculus, po.
On to `c1cncc(CSc2nc3ccccc3[nH]2)c1`, for which the ED50 turned out to be 31.8 µmol/kg.

Take `N=c1cc(N)nc(SCc2cccnc2)[nH]1`: the 50% effect level (ED50) was put at a dose of 272 µmol/kg.

In turn, `Clc1ncccc1CSc1ncccn1` displayed an ED50 of 84.1 µmol/kg.

The molecule `Nc1cc(O)nc(SCc2cccnc2)n1` had an ED50 of 8.93 µmol/kg.

`c1cnc(SCc2cccnc2)nc1` returned a median effective dose (ED50) of 4.67 µmol/kg.

Regarding `[O-][S+](Cc1cccnc1)c1ncccn1` (configuration not stated), the ED50 worked out at 7.82 µmol/kg.

With `Cn1ccnc1SCc1cccnc1`, it took a dose of 5.35 µmol/kg to reach the 50% effect level (ED50).

`Cc1ccc2nc(SCc3cccnc3)oc2c1` registered an ED50 of 51.2 µmol/kg.

Molecule `Cc1ccnc([S+]([O-])Cc2cccnc2)n1` (configuration not stated) showed an ED50 of 30.9 µmol/kg.

Regarding `c1cncc(CSc2nc3ncccc3o2)c1`, the ED50 worked out at 38 µmol/kg.

`c1cncc(CSC2=NCCS2)c1` displayed an ED50 of 20.3 µmol/kg.

Molecule `Oc1ccnc(SCc2cccnc2)n1` yielded an ED50 of 456 µmol/kg.

In turn, `Cc1ccc(S(=O)(=O)Cc2cccnc2)cc1` registered an ED50 of 141 µmol/kg.

Molecule `[O-][S+](Cc1cccnc1)c1ccc(Cl)cc1` (configuration not stated) had an ED50 of 43.9 µmol/kg.

The molecule `Cc1ccc(SCc2cccnc2)cc1` came in with a 50% effective dose (ED50) of 39.7 µmol/kg.

In the case of `Cn1ccnc1S(=O)(=O)Cc1cccnc1`, the 50% effect level (ED50) was put at a dose of 95.8 µmol/kg.

Molecule `CC(Sc1ncccn1)c1cccnc1` (configuration not stated) displayed an ED50 of 42.6 µmol/kg.

On to `Nc1cc(O)nc(SCc2ccc(Cl)nc2)n1`, for which the ED50 is 8.3 µmol/kg.

In the case of `[O-][S+](Cc1ccncc1)c1ncccn1` (configuration not stated), it took a dose of 391 µmol/kg to reach the 50% effect level (ED50).

For `Cc1ccc([S+]([O-])Cc2cccnc2)cc1` (configuration not stated), the ED50 was determined as 149 µmol/kg.

Molecule `Cc1cc(O)nc(SCc2cccnc2)n1` returned an ED50 of 64.3 µmol/kg.

As for `Nc1ccnc(SCc2cccnc2)n1`, the ED50 came to 22.9 µmol/kg.

Consider `Cc1ccc(C(C)Sc2ncccn2)cn1` (configuration not stated), for which the ED50 turned out to be 432 µmol/kg.

Take `c1cnc(SCc2ccncc2)nc1`: the ED50 is 41.7 µmol/kg.

Turning to `c1ccc(-c2nc(SCc3cccnc3)oc2-c2ccccc2)cc1`, the ED50 was determined as 13.1 µmol/kg.

Consider `Cc1ccc(CSc2ncccn2)cn1`, for which the ED50 stood at 298 µmol/kg.

`c1ccc(CSc2ccccn2)nc1` showed an ED50 of 21.8 µmol/kg.

`Cc1ccnc(SCc2cccnc2)n1`: the ED50 was 39.4 µmol/kg.

On to `Nc1c(Br)cc(Br)cc1CN[C@H]1CC[C@H](O)CC1` [AMBROXOL], for which it took a dose of 603 µmol/kg to reach the 50% effect level (ED50).

Regarding `O=S(=O)(Cc1cccnc1)c1ccc(Cl)cc1`, the median effective dose (ED50) stood at 27.9 µmol/kg.

Molecule `Clc1ccc(SCc2cccnc2)cc1` had an ED50 of 22 µmol/kg.

As to `Clc1ccc(CSc2ncccn2)cn1`, the ED50 was determined as 84.1 µmol/kg.

`c1cncc(CSc2ccc3ccccc3n2)c1` returned an ED50 of 21.5 µmol/kg.

Molecule `c1cncc(CSc2ncnc3[nH]ncc23)c1` showed an ED50 of 41.1 µmol/kg.

Turning to `c1ccc(CSc2nc3ccccc3o2)nc1`, the median effective dose (ED50) came out at 157 µmol/kg.

The molecule `Cn1ccnc1[S+]([O-])Cc1cccnc1` (configuration not stated) gave a 50% effective dose (ED50) of 49.8 µmol/kg.

On to `COc1cccc(SCc2cccnc2)c1`, for which the ED50 was determined as 182 µmol/kg.

`Cc1cc(C)nc(SCc2cccnc2)n1` showed an ED50 of 44.8 µmol/kg.

Molecule `c1cncc(CSc2nc3ccccc3o2)c1` yielded a median effective dose (ED50) of 61.9 µmol/kg.

`c1ccc(SCc2cccnc2)nc1` displayed a median effective dose (ED50) of 7.63 µmol/kg.

The assay is the same for the next values; noted with them: Mus musculus, po; read-out: ED50.
On to `CC(C)(C)NCC(O)c1ccc(O)c(CO)c1` (configuration not stated) [ALBUTEROL], for which the ED50 stood at 12.5 µmol/kg.

The next assay concerns Mus musculus. The assay is described as follows: Bronchosecretory activity measured as tracheal secretion of phenol red in mouse after subcutaneous administration.
Settings: not given
`C[N+](C)(C)CCOC(N)=O` [CARBACHOL]: the ED50 was determined as 0.2 µmol/kg.

`NCC(O)c1cccc(O)c1` (configuration not stated) [NORFENEFRINE] registered an ED50 of 1.3 µmol/kg.
